Results reported in ChEMBL document CHEMBL4229372, “Synthesis and anti-mitotic activity of 2,4- or 2,6-disubstituted- and 2,4,6-trisubstituted-2H-pyrazolo[4,3-c]pyridines” (2018).
The source made the active and inactive calls. The calls are words filed in the database; no cut-off is given here.

Assays:
[1] = target: T1, Serine/threonine-protein kinase Nek2 (Homo sapiens) (UniProt P51955); test: Inhibition of NEK2 (unknown origin)
T1 sequence (whole entry): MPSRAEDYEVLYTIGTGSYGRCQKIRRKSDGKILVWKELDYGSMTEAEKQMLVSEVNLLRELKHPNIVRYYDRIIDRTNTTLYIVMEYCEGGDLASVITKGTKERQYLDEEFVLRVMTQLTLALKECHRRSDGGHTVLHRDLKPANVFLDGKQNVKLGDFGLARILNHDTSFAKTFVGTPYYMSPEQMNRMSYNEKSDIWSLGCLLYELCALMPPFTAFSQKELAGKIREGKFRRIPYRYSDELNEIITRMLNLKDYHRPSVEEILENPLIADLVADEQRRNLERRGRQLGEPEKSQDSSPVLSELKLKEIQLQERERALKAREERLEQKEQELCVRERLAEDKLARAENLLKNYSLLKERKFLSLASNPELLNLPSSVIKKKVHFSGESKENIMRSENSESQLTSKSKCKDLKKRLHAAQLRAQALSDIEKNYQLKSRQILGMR

[2] = target: Death-associated protein kinase 3 (Homo sapiens) (UniProt O43293); test: Inhibition of DAPK3 (unknown origin)
Sequence of Death-associated protein kinase 3 (Homo sapiens) (O43293 whole entry, looked up): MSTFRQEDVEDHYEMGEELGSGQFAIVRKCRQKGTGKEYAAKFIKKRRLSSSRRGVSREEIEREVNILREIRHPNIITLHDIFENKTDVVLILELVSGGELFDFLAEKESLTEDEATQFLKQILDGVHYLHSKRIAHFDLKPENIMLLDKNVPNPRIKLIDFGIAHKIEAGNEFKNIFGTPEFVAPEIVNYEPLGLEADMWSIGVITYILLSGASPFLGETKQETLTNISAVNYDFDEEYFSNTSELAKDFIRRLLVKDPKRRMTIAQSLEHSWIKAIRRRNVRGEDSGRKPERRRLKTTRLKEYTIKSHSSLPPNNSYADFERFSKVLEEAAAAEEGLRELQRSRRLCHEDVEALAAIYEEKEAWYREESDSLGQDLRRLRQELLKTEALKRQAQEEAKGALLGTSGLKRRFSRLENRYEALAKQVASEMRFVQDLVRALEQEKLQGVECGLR

K562 [3] = test: Induction of apoptosis in human K562 cells assessed as increase in gammaH2AX level at 1.25 to 20 uM after 24 hrs by immunoblotting; assay type: functional, cell-based
Method in brief: (§1)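 Cells treated 24 h with a range of doses, with 1 μM doxorubicin as control. Cells were harvested into Laemmli buffer, run on SDS-PAGE and blotted to nitrocellulose. Membranes were probed overnight with primary antibodies (PARP, Ser139-phospho-H2AX, Bcl-2, β-actin loading control), then peroxidase secondaries, with ECL detection on a CCD imager.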

K562 [4] = test: Cell cycle arrest in human K562 cells assessed as accumulation at sub G1 phase at 10 uM after 24 hrs by propidium iodide staining-based flow cytometric analysis (reference value: 15%); assay type: functional
MCF7 [5] = test: Cell cycle arrest in human MCF7 cells assessed as accumulation at G2/M phase at 10 uM after 24 hrs by propidium iodide staining-based flow cytometric analysis (reference value: 5.3%); assay type: functional
Method in brief: (§2)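 MCF-7 cells in DMEM with 10% FBS and penicillin/streptomycin at 37 °C, 5% CO2. Asynchronous cells were treated 24 h, PBS-washed, trypsinized and quenched with 0.1% trypsin inhibitor. Staining used 5× citrate/IGEPAL/spermine/Tris buffer (pH 7.6) with 50 μg/mL propidium iodide. DNA content was read by 488 nm flow cytometry and cell-cycle phases modelled.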

MCF7 [6] = test: Growth inhibition of human MCF7 cells after 72 hrs by Calcein AM dye based fluorescence assay; assay type: functional; settings: MCF7, 72 h
Method in brief: (§3)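 Cells in DMEM with 10% FBS at 37 °C, 5% CO2, treated in triplicate with six doses for 72 h. Calcein AM was added for 1 h and live-cell fluorescence read at 485/538 nm. GI50 was taken from dose-response curves.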

[7] = target: Serine/threonine-protein kinase PLK3 (Homo sapiens) (UniProt Q9H4B4); test: Inhibition of PLK3 (unknown origin)
Sequence of Serine/threonine-protein kinase PLK3 (Homo sapiens) (Q9H4B4 whole entry, looked up): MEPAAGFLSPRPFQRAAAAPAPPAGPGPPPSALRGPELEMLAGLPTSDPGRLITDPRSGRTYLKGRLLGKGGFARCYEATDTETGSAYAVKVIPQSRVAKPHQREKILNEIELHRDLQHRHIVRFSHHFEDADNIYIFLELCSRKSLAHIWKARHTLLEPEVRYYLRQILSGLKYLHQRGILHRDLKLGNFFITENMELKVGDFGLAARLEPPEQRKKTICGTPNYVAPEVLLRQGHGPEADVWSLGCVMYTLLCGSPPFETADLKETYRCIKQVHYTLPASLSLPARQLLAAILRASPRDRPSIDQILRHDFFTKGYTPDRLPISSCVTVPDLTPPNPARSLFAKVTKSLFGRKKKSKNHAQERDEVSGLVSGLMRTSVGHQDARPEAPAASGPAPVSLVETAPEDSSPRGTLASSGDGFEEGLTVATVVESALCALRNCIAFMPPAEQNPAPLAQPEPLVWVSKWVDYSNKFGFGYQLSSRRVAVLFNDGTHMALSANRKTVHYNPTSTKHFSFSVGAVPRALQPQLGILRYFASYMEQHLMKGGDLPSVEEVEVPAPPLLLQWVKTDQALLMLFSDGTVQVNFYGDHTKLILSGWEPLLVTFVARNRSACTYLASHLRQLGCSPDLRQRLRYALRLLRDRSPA

[8] = target: Wee1-like protein kinase (Homo sapiens) (UniProt P30291); test: Inhibition of WEE1 (unknown origin)
Sequence of Wee1-like protein kinase (Homo sapiens) (P30291 whole entry, looked up): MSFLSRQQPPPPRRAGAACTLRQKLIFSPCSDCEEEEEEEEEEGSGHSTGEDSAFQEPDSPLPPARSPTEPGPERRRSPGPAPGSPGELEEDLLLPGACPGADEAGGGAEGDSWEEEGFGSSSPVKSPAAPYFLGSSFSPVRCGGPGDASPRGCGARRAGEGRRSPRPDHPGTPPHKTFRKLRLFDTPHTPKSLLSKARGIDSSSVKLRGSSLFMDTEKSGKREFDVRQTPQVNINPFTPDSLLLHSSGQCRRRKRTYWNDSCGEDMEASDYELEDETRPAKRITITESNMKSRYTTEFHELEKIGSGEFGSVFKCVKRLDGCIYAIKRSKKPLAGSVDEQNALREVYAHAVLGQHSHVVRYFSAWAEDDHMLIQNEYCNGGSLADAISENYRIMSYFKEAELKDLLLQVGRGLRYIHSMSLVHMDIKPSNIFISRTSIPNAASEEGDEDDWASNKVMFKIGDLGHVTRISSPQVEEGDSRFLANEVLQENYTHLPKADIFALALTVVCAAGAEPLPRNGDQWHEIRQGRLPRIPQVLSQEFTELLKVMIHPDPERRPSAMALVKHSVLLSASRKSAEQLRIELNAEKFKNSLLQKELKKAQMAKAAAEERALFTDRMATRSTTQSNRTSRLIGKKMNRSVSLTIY

K562 [9] = test: Cell cycle arrest in human K562 cells assessed as accumulation at G2/M phase at 10 uM after 24 hrs by propidium iodide staining-based flow cytometric analysis (reference value: 15%); assay type: functional
[10] = target: T2, Serine/threonine-protein kinase Chk1 (Homo sapiens) (UniProt O14757); test: Inhibition of CHK1 (unknown origin)
T2 sequence (whole entry): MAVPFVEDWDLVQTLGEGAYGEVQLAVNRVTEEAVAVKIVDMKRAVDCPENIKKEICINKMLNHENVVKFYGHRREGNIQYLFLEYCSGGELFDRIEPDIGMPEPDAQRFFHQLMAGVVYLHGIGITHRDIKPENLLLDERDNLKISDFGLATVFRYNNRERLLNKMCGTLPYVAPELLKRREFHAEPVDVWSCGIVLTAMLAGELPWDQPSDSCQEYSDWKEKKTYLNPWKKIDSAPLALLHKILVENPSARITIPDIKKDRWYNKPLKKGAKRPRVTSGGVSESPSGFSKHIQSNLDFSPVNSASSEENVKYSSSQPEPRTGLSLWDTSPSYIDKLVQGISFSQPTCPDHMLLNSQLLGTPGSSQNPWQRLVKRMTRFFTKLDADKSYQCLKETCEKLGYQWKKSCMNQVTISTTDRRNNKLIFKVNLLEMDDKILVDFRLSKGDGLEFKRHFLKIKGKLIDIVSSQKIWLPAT

[11] = target: Serine/threonine-protein kinase PLK2 (Homo sapiens) (UniProt Q9NYY3); test: Inhibition of PLK2 (unknown origin)
Sequence of Serine/threonine-protein kinase PLK2 (Homo sapiens) (Q9NYY3 whole entry, looked up): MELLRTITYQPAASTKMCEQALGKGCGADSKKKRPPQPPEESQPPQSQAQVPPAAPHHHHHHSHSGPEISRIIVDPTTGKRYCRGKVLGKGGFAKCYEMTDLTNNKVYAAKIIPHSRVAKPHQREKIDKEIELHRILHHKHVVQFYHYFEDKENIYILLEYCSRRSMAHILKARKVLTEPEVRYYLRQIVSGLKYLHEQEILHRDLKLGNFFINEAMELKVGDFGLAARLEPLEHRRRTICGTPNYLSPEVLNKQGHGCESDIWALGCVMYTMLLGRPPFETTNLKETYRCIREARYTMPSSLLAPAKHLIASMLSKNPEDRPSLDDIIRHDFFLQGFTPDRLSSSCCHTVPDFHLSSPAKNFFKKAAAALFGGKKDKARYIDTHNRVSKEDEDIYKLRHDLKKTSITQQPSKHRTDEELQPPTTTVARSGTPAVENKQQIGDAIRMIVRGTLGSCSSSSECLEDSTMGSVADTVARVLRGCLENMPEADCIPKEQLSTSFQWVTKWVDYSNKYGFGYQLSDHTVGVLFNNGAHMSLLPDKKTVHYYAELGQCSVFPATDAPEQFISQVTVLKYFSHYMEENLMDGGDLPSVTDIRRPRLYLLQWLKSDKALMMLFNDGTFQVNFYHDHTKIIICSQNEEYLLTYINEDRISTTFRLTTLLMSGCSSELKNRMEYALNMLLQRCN

K562 [12] = test: Growth inhibition of human K562 cells after 72 hrs by Calcein AM dye based fluorescence assay; assay type: functional; settings: K562, 72 h; method in brief: as §3
MCF7 [13] = test: Cell cycle arrest in human MCF7 cells assessed as accumulation at sub G1 phase at 10 uM after 24 hrs by propidium iodide staining-based flow cytometric analysis (reference value: 7.1%); assay type: functional; method in brief: as §2
K562 [14] = test: Induction of apoptosis in human K562 cells assessed as activation of caspase 3/7 using Ac-DEVD-AMC as substrate after 24 hrs by fluorescence assay; assay type: functional, cell-based
Method in brief: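 K562 cells were cultured overnight and treated with increasing concentrations for 24 h. Lysis buffer (3×; HEPES pH 7.4, NaCl, KCl, MgCl2, EGTA, NP40, CHAPS, sucrose, DTT, PMSF) containing 150 μM Ac-DEVD-AMC was added for 2 h. Fluorescence was read at 346/442 nm and normalized to untreated control.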

K562 [15] = test: Induction of apoptosis in human K562 cells assessed as increase in PARP1 cleavage after 24 hrs by Immunoblotting; assay type: functional, cell-based; method in brief: as §1
K562 [16] = test: Cell cycle arrest in human K562 cells assessed as accumulation at G2/M phase assessed as accumulation of histone H3 phosphorylation at serine 10 residues at 5 uM after 24 hrs by propidium iodide staining-based flow cytometric analysis (reference value: 2.2%); assay type: functional
[17] = target: Serine/threonine-protein kinase Nek6 (Homo sapiens) (UniProt Q9HC98); test: Inhibition of NEK6 (unknown origin)
Sequence of Serine/threonine-protein kinase Nek6 (Homo sapiens) (Q9HC98 whole entry): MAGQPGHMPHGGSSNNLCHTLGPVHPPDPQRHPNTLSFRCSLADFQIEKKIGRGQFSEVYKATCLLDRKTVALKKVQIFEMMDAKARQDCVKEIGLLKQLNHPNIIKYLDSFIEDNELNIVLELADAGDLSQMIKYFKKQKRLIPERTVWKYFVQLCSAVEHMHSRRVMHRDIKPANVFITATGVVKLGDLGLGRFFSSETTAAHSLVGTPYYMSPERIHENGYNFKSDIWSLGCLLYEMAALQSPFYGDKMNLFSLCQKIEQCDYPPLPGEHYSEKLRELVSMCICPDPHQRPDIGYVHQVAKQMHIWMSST

K562 [18] = test: Induction of apoptosis in human K562 cells assessed as increase in phosphorylated Bcl2 level at 1.25 to 20 uM after 24 hrs by immunoblotting; assay type: functional, cell-based; method in brief: as §1
K562 [19] = test: Cell cycle arrest in human K562 cells assessed as accumulation at S phase at 10 uM after 24 hrs by propidium iodide staining-based flow cytometric analysis (reference value: 50.3%); assay type: functional
[20] = target: Serine/threonine-protein kinase 38 (Homo sapiens) (UniProt Q15208); test: Inhibition of NDR1 (unknown origin)
Sequence of Serine/threonine-protein kinase 38 (Homo sapiens) (Q15208 2-465 limits assumed): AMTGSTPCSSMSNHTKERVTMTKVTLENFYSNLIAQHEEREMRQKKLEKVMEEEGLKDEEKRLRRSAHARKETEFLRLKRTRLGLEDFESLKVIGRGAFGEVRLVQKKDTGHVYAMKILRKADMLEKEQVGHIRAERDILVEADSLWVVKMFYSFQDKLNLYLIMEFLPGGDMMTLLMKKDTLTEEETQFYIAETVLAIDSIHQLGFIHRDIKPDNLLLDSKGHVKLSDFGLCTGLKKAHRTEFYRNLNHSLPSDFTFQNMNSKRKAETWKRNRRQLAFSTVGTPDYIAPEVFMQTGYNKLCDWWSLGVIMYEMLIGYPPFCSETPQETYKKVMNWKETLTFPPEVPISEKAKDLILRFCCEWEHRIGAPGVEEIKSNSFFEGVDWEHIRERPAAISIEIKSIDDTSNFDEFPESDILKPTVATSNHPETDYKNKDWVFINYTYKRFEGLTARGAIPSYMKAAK

MCF7 [21] = test: Induction of apoptosis in human MCF7 cells assessed as increase in phosphorylated Bcl2 level at 1.25 to 20 uM after 24 hrs by immunoblotting; assay type: functional, cell-based; method in brief: as §1
MCF7 [22] = test: Cell cycle arrest in human MCF7 cells assessed as accumulation at G1 phase at 10 uM after 24 hrs by propidium iodide staining-based flow cytometric analysis (reference value: 60.7%); assay type: functional; method in brief: as §2
K562 [23] = test: Cell cycle arrest in human K562 cells assessed as accumulation at G2/M phase after 24 hrs by propidium iodide staining-based flow cytometric analysis; assay type: functional

CCCCCc1cc2nn(-c3ccccc3)cc2cn1
inhibition [1]: inactive | inhibition [2]: inactive | Activity (K562 [3]): Active | Activity (K562 [4]): 35.4% | Activity (MCF7 [5]): 55.6% | GI50 (MCF7 [6]): 11.8 µM | inhibition [7]: inactive | inhibition [8]: inactive | Activity (K562 [9]): 82% | inhibition [10]: inactive | inhibition [11]: inactive | GI50 (K562 [12]): 2.1 µM | Activity (MCF7 [13]): 50.3% | Activity (K562 [14]): Dose-dependent effect | Activity (K562 [15]): Dose-dependent effect | Activity (K562 [16]): 20.4% | inhibition [17]: inactive | Activity (K562 [18]): Active | Activity (K562 [19]): 3.3% | inhibition [20]: inactive | Activity (MCF7 [21]): Active | Activity (MCF7 [22]): 18.1% | Activity (K562 [23]): Dose-dependent effect
